SMILES strings stand for the structures.

Common to all, as to conditions: stereoisomer not certain
The target in assay [1] is T1, UniProt A2AVB5.
T1 sequence (whole entry): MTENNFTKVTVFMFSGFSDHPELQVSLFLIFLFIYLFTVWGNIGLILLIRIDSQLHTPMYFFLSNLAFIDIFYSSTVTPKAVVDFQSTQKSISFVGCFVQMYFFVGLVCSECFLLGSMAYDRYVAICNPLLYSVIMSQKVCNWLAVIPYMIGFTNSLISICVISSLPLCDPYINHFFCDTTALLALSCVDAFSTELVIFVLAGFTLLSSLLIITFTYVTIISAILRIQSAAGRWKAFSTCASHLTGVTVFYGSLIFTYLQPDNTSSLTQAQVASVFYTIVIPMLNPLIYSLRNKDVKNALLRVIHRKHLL
The method in brief: (§1)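 Values were gathered from published papers (main text and supplementary material), with extra details requested from the original authors when needed, and checked for typos and inconsistencies. Each receptor–molecule pair is called responsive (active) if the original authors judged the measured signal statistically different from baseline, and non-responsive (inactive) otherwise. Assay methods varied by source, often transient mammalian cell-line luciferase assays. Recorded details include cell line, G-protein, co-transfected protein and tags.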

The target in assay [2] is T2, UniProt B2RVX8.
T2 sequence (whole entry): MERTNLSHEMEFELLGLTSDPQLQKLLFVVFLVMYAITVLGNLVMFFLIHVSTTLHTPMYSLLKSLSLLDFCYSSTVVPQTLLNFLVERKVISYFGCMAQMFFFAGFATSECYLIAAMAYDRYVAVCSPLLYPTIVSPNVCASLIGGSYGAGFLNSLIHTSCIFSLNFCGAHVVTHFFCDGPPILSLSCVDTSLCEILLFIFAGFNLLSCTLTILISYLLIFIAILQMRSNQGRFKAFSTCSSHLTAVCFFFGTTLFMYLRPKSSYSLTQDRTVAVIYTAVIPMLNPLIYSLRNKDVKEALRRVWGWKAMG
Summed up:
as §1

Assay [3] addresses T3, UniProt E9Q546.
T3 sequence (whole entry): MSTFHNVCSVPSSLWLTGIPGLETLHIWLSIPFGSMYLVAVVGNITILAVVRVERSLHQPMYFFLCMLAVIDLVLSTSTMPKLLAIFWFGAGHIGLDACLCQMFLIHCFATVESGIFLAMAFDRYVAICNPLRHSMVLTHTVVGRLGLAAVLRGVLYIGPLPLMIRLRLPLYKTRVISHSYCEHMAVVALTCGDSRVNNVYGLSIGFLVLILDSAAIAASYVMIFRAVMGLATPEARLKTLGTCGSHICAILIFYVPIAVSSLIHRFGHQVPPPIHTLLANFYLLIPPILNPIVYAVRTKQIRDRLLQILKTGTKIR
Summed up: as §1

For assay [4], the target named is T4, UniProt K7N609.
T4 sequence (whole entry): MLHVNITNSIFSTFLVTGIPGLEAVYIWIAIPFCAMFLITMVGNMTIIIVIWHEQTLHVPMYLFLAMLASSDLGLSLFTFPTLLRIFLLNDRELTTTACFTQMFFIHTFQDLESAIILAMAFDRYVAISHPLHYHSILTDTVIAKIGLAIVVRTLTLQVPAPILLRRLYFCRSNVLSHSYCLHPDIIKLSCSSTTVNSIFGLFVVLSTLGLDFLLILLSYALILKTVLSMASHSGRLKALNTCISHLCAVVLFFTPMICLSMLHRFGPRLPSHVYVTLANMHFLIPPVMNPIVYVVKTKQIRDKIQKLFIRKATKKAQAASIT
Summed up:
as §1

The target in assay [5] is T5, UniProt A2ATE5.
T5 sequence (whole entry): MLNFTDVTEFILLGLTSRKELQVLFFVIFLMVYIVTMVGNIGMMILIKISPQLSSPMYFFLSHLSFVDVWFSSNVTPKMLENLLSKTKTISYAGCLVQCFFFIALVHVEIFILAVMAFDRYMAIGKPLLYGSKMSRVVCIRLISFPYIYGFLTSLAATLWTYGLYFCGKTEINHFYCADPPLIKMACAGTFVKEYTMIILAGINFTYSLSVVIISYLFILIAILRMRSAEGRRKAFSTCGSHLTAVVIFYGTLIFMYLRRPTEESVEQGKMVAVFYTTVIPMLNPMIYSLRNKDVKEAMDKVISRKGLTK
Summed up: as §1

In assay [6] the target is T6, UniProt A2AVB0.
T6 sequence (whole entry): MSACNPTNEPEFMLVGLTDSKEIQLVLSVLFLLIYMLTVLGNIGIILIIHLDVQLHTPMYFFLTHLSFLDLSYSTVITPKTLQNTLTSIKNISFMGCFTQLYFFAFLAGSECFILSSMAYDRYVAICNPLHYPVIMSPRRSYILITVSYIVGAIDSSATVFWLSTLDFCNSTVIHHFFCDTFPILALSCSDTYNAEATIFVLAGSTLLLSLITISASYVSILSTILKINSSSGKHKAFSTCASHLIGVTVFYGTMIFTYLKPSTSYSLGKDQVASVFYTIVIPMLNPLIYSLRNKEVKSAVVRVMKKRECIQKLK
The method in brief:
as §1

For assay [7], the target named is T7, UniProt E9PVX1.
T7 sequence (whole entry): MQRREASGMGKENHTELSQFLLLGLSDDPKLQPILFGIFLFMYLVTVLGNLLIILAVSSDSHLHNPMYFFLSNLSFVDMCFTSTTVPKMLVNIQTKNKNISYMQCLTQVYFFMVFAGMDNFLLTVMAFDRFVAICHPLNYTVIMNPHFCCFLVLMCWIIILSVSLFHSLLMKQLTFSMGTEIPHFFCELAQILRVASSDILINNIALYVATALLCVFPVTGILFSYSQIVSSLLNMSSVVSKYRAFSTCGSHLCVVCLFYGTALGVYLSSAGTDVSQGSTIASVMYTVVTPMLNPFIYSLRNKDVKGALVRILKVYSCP
Summed up: as §1

The target in assay [8] is T8, UniProt E9PZ66.
T8 sequence (whole entry): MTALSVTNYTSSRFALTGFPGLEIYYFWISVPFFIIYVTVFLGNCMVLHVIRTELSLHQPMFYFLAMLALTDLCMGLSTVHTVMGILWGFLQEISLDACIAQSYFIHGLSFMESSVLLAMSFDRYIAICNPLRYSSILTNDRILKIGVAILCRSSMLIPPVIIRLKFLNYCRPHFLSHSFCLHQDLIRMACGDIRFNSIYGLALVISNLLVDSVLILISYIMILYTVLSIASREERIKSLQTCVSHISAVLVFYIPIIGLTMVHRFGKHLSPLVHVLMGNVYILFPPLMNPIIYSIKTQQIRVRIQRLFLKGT
Summed up: as §1

Assay [9] deals with T9, UniProt E9Q4X7.
T9 sequence (whole entry): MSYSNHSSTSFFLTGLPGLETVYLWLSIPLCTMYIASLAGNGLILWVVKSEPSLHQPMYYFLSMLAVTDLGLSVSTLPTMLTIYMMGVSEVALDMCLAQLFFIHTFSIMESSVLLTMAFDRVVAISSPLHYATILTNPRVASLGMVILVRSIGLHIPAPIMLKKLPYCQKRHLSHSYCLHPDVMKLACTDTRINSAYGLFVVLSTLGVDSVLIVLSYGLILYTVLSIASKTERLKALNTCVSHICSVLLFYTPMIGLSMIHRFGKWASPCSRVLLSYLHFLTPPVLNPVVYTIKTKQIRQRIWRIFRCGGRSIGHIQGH
The method in brief: as §1

For assay [10], the target named is T10, UniProt E9Q6Z7.
T10 sequence (whole entry): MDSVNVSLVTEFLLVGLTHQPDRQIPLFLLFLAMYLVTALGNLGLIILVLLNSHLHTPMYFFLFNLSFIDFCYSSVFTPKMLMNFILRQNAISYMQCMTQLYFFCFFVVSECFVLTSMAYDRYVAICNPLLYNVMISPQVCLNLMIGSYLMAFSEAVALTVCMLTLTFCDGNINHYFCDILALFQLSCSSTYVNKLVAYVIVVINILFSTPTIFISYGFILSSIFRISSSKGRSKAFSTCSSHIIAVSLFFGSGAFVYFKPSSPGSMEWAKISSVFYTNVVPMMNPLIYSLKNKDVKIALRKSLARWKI
The method in brief:
as §1

Assay [11] deals with T11, UniProt E9Q9Z6.
T11 sequence (whole entry): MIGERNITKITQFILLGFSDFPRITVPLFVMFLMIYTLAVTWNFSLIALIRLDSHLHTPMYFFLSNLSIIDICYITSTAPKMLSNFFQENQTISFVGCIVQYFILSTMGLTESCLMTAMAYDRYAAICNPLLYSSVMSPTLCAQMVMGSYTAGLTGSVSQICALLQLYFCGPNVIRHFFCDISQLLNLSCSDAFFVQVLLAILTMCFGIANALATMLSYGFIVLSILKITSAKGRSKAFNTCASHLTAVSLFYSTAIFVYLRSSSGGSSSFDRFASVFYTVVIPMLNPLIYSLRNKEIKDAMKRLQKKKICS
The method in brief:
as §1

As for `CCCCOC(=O)C(C)OC(=O)CCC` (centres undefined), the “odorant receptor agonist call” value in assay [1], in assay [2], in [3] and in [4] was “inactive” in each case.

With `CCOC(=O)C(C)CC` (centres undefined), the “odorant receptor agonist call” value in assay [5], in [6], in assay [7], in assay [8], in [9] and in assay [3] was “inactive” each time. Besides, the “odorant receptor agonist call” value in assay [10] is “inactive”.

Turning to `CCC(C)O` (centres undefined), the “odorant receptor agonist call” value in [5], in assay [6], in assay [7], in assay [8], in [9] and in assay [3] was “inactive” throughout. The “odorant receptor agonist call” value in [10] is “inactive”.

As to `CC1CC=CCCCCCCCCCC(=O)C1` (centres undefined), the “odorant receptor agonist call” value in assay [5], in assay [6], in [7], in [8], in assay [9] and in assay [3] was “inactive” throughout. In assay [10], the “odorant receptor agonist call” value was “inactive”. In addition, the “odorant receptor agonist call” value in assay [11] is “active”.

In the case of `CSSCc1ccco1`, the “odorant receptor agonist call” value in assay [5], in assay [6], in assay [7], in assay [8], in [9] and in assay [3] was “inactive” in each case. The “odorant receptor agonist call” value in [10] was “inactive”.

In the case of `Cc1ccccc1OC(=O)C(C)C`, the “odorant receptor agonist call” value in assay [5], in [6], in [7], in [8], in [9] and in assay [3] was “inactive” in each case. The “odorant receptor agonist call” value in assay [10] is “inactive”.

Consider `CCc1occc(=O)c1O`, for which, in assay [5], the “odorant receptor agonist call” value is “active”. Moreover, the “odorant receptor agonist call” value in assay [6], in [7], in assay [8], in [9], in assay [3] and in [10] was “inactive” each time.

For the compound `CSSSC`, the “odorant receptor agonist call” value in assay [5], in assay [6], in assay [7], in [8], in assay [9] and in [3] was “inactive” in each case. Further, in [10], the “odorant receptor agonist call” value was “inactive”.

Source of the values: the M2OR odorant receptor database.
